In ChEMBL document CHEMBL3243941, “Hydrolysis of 3-chloro-3-cephems. Intramolecular nucleophilic attack in cefaclor” (J Med Chem, 1977):
In brackets after ≈: the same amount, converted by molar mass.

Columns and labels:
[1] = Hydrolytic stability of the compound assessed as beta-lactum ring opening rate at pH 10 at 35 degC by UV method; assay type: physicochemical; conditions: buffer
In short: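 Pseudo-first-order rate constants for β-lactam ring opening, measured by UV at pH 10.0 and 35 °C and reported as k_obsd (s−1).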

Escherichia coli = experiment: Antibacterial activity against Escherichia coli N10 assessed as growth inhibition; assay type: functional
Klebsiella aerogenes = experiment: Antibacterial activity against Enterobacter aerogenes X68 assessed as growth inhibition; assay type: functional
Shigella sp. = experiment: Antibacterial activity against Shigella sp. N9 assessed as growth inhibition; assay type: functional
Klebsiella pneumoniae = experiment: Antibacterial activity against Klebsiella pneumoniae X26 assessed as growth inhibition; assay type: functional
[2] = Antibacterial activity against Salmonella heidelberg X514 assessed as growth inhibition; assay type: functional, Salmonella enterica subsp. enterica serovar Heidelberg; conditions: Salmonella enterica

A k obsd [1] of 1.07e-05 s⁻¹, an MIC (Escherichia coli) of 116 µg/mL (≈ 343 µM) and an MIC (Klebsiella aerogenes) of 30 µg/mL (≈ 88.6 µM) were found for `CC1=C(C(=O)O)N2C(=O)[C@@H](NC(=O)Cc3cccs3)[C@H]2SC1` in this work. The MIC (Shigella sp.) was 120 µg/mL (≈ 355 µM), the MIC (Klebsiella pneumoniae) was 10 µg/mL (≈ 29.5 µM) and the MIC [2] was 29 µg/mL (≈ 85.7 µM).
A k obsd [1] of 0.000287 s⁻¹ was found for `N[C@@H](C(=O)N[C@@H]1C(=O)N2C(C(=O)O)=C(Cl)CS[C@H]12)c1ccccc1` [CEFACLOR ANHYDROUS] in this work.
A k obsd [1] of 9.7e-05 s⁻¹, an MIC (Escherichia coli) of 15 µg/mL (≈ 37.8 µM) and an MIC (Klebsiella aerogenes) of 3 µg/mL (≈ 7.57 µM) were found for `CC(=O)OCC1=C(C(=O)O)N2C(=O)[C@@H](NC(=O)Cc3cccs3)[C@H]2SC1` [CEPHALOTHIN] in this work. It also gave an MIC (Shigella sp.) of 14 µg/mL (≈ 35.3 µM), an MIC (Klebsiella pneumoniae) of 1 µg/mL (≈ 2.52 µM) and an MIC [2] of 1 µg/mL (≈ 2.52 µM).
A k obsd [1] of 0.000183 s⁻¹ was found for `O=C(COc1ccccc1)N[C@@H]1C(=O)N2C(C(=O)O)=C(Cl)CS[C@H]12` in this work.
A k obsd [1] of 0.000131 s⁻¹, an MIC (Escherichia coli) of 21.2 µg/mL (≈ 59.1 µM) and an MIC (Klebsiella aerogenes) of 0.9 µg/mL (≈ 2.51 µM) were found for `O=C(Cc1cccs1)N[C@@H]1C(=O)N2C(C(=O)O)=C(Cl)CS[C@H]12` in this work. For the same compound, the MIC (Shigella sp.) was 17.5 µg/mL (≈ 48.8 µM), the MIC (Klebsiella pneumoniae) was 0.8 µg/mL (≈ 2.23 µM) and the MIC [2] was 0.9 µg/mL (≈ 2.51 µM).
